From ChEMBL document CHEMBL1817648, “Synthesis and in vitro antibacterial activity of a series of novel gatifloxacin derivatives” (Eur J Med Chem, 2011)
Values after ≈ are worked out from the molar mass of the structure shown.

What was measured:
[1] = Cytotoxicity against african green monkey Vero cells after 72 hrs by MTT assay; assay type: cell-based; conditions: chlorocebus sabaeus
Method in brief: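 Vero cells were kept in Minimum Essential Medium with Earle's salts plus 10% fetal bovine serum at 37 °C under 5% CO₂. Cells were seeded at 1 × 10⁴ per well and allowed to recover 24 h. Medium was then replaced with assay medium containing compound or no drug, and cells were exposed for 72 h. CC₅₀ is the 50% cellular cytotoxic concentration.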

Staphylococcus aureus [2] = assay: Antibacterial activity against Staphylococcus aureus ATCC 25923 after 18 to 24 hrs by NCCLS M100-S11 two fold serial dilution method; assay type: functional; conditions: ATCC25923
Staphylococcus aureus [3] = assay: Antibacterial activity against methicillin-resistant Staphylococcus aureus 08-1 after 18 to 24 hrs by NCCLS M100-S11 two fold serial dilution method; assay type: functional
Method in brief: (§1)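 Two-fold serial dilution in agar medium. MIC read as the lowest concentration giving complete inhibition of bacterial growth after incubation at 35 °C for 18–24 h.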

Staphylococcus aureus [4] = assay: Antibacterial activity against methicillin-sensitive Staphylococcus aureus 08-1 after 18 to 24 hrs by NCCLS M100-S11 two fold serial dilution method; assay type: functional
[5] = test system: Staphylococcus epidermidis; assay: Antibacterial activity against methicillin-resistant Staphylococcus epidermidis 09-4 after 18 to 24 hrs by NCCLS M100-S11 two fold serial dilution method; assay type: functional; method in brief: as §1
[6] = test system: Staphylococcus epidermidis; assay: Antibacterial activity against methicillin-sensitive Staphylococcus epidermidis 09-3 after 18 to 24 hrs by NCCLS M100-S11 two fold serial dilution method; assay type: functional; method in brief: as §1
[7] = test system: Staphylococcus epidermidis; assay: Antibacterial activity against methicillin-sensitive Staphylococcus epidermidis 09-6 after 18 to 24 hrs by NCCLS M100-S11 two fold serial dilution method; assay type: functional; method in brief: as §1
Streptococcus pneumoniae [8] = assay: Antibacterial activity against Streptococcus pneumoniae 08-2 after 18 to 24 hrs by NCCLS M100-S11 two fold serial dilution method; assay type: functional
Streptococcus pneumoniae [9] = assay: Antibacterial activity against Streptococcus pneumoniae 08-4 after 18 to 24 hrs by NCCLS M100-S11 two fold serial dilution method; assay type: functional
Enterococcus faecium [10] = assay: Antibacterial activity against Enterococcus faecium 08-2 after 18 to 24 hrs by NCCLS M100-S11 two fold serial dilution method; assay type: functional
Enterococcus faecium [11] = assay: Antibacterial activity against Enterococcus faecium 08-7 after 18 to 24 hrs by NCCLS M100-S11 two fold serial dilution method; assay type: functional
Enterococcus faecalis [12] = assay: Antibacterial activity against Enterococcus faecalis 08-10 after 18 to 24 hrs by NCCLS M100-S11 two fold serial dilution method; assay type: functional
Enterococcus faecalis [13] = assay: Antibacterial activity against Enterococcus faecalis 08-12 after 18 to 24 hrs by NCCLS M100-S11 two fold serial dilution method; assay type: functional
Escherichia coli [14] = assay: Antibacterial activity against Escherichia coli ATCC 25922 after 18 to 24 hrs by NCCLS M100-S11 two fold serial dilution method; assay type: functional; conditions: ATCC25922
Escherichia coli [15] = assay: Antibacterial activity against Escherichia coli 08-21 after 18 to 24 hrs by NCCLS M100-S11 two fold serial dilution method; assay type: functional
Escherichia coli [16] = assay: Antibacterial activity against Escherichia coli 08-22 after 18 to 24 hrs by NCCLS M100-S11 two fold serial dilution method; assay type: functional
Klebsiella pneumoniae [17] = assay: Antibacterial activity against Klebsiella pneumoniae 09-22 after 18 to 24 hrs by NCCLS M100-S11 two fold serial dilution method; assay type: functional
Pseudomonas aeruginosa [18] = assay: Antibacterial activity against Pseudomonas aeruginosa ATCC 27853 after 18 to 24 hrs by NCCLS M100-S11 two fold serial dilution method; assay type: functional
Pseudomonas aeruginosa [19] = assay: Antibacterial activity against Pseudomonas aeruginosa 09-32 after 18 to 24 hrs by NCCLS M100-S11 two fold serial dilution method; assay type: functional
Pseudomonas aeruginosa [20] = assay: Antibacterial activity against Pseudomonas aeruginosa 09-33 after 18 to 24 hrs by NCCLS M100-S11 two fold serial dilution method; assay type: functional
Pseudomonas aeruginosa [21] = assay: Antibacterial activity against Pseudomonas aeruginosa 09-34 after 18 to 24 hrs by NCCLS M100-S11 two fold serial dilution method; assay type: functional
Klebsiella pneumoniae [22] = assay: Antibacterial activity against Klebsiella pneumoniae 09-23 after 18 to 24 hrs by NCCLS M100-S11 two fold serial dilution method; assay type: functional

SMILES | MIC (Staphylococcus aureus [2]) [µg/mL] | MIC (Staphylococcus aureus [3]) [µg/mL] | MIC (Staphylococcus aureus [4]) [µg/mL] | MIC [5] [µg/mL] | MIC [6] [µg/mL] | MIC [7] [µg/mL] | MIC (Streptococcus pneumoniae [8]) [µg/mL] | MIC (Streptococcus pneumoniae [9]) [µg/mL] | MIC (Enterococcus faecium [10]) [µg/mL] | MIC (Enterococcus faecium [11]) [µg/mL] | MIC (Enterococcus faecalis [12]) [µg/mL] | MIC (Enterococcus faecalis [13]) [µg/mL] | MIC (Escherichia coli [14]) [µg/mL] | MIC (Escherichia coli [15]) [µg/mL] | MIC (Escherichia coli [16]) [µg/mL] | MIC (Klebsiella pneumoniae [17]) [µg/mL] | MIC (Pseudomonas aeruginosa [18]) [µg/mL] | MIC (Pseudomonas aeruginosa [19]) [µg/mL] | MIC (Pseudomonas aeruginosa [20]) [µg/mL] | MIC (Klebsiella pneumoniae [22]) [µg/mL] | also measured
COc1c(N2CCN(CC#N)C(C)C2)c(F)cc2c(=O)c(C(=O)O)cn(C3CC3)c12 (centres undefined) | 1 (≈ 2.41 µM) | 1 (≈ 2.41 µM) | 1 (≈ 2.41 µM) | 0.25 (≈ 0.603 µM) | 0.25 (≈ 0.603 µM) | 0.25 (≈ 0.603 µM) | 8 (≈ 19.3 µM) | 1 (≈ 2.41 µM) | 8 (≈ 19.3 µM) | 8 (≈ 19.3 µM) | 8 (≈ 19.3 µM) | 8 (≈ 19.3 µM) | 4 (≈ 9.65 µM) | 8 (≈ 19.3 µM) | 8 (≈ 19.3 µM) | 2 (≈ 4.83 µM) | 2 (≈ 4.83 µM) | 0.25 (≈ 0.603 µM) | 32 (≈ 77.2 µM) | 2 (≈ 4.83 µM) | CC50 at 72 h [1]: 354 µg/mL (≈ 853 µM); MIC (Pseudomonas aeruginosa [21]): 2 µg/mL (≈ 4.83 µM)
COc1c(N2CCN(CCC#N)C(C)C2)c(F)cc2c(=O)c(C(=O)O)cn(C3CC3)c12 (centres undefined) | 2 (≈ 4.67 µM) | 4 (≈ 9.34 µM) | 4 (≈ 9.34 µM) | 2 (≈ 4.67 µM) | 0.25 (≈ 0.583 µM) | 2 (≈ 4.67 µM) | 32 (≈ 74.7 µM) | 4 (≈ 9.34 µM) | 32 (≈ 74.7 µM) | 32 (≈ 74.7 µM) | 64 (≈ 149 µM) | 32 (≈ 74.7 µM) | 16 (≈ 37.3 µM) | 32 (≈ 74.7 µM) | 64 (≈ 149 µM) | 32 (≈ 74.7 µM) | 8 (≈ 18.7 µM) | 4 (≈ 9.34 µM) | 128 (≈ 299 µM) | 32 (≈ 74.7 µM) | CC50 at 72 h [1]: 500 µg/mL (≈ 1170 µM); MIC (Pseudomonas aeruginosa [21]): 16 µg/mL (≈ 37.3 µM)
COC(=O)CN1CCN(c2c(F)cc3c(=O)c(C(=O)O)cn(C4CC4)c3c2OC)CC1C (centres undefined) | 8 (≈ 17.9 µM) | 128 (≈ 286 µM) | 32 (≈ 71.5 µM) | 32 (≈ 71.5 µM) | 32 (≈ 71.5 µM) | 32 (≈ 71.5 µM) | > 128 | > 128 | > 128 | > 128 | > 128 | > 128 | 128 (≈ 286 µM) | > 128 | > 128 | 128 (≈ 286 µM) | 128 (≈ 286 µM) | 128 (≈ 286 µM) | 128 (≈ 286 µM) | > 128 | CC50 at 72 h [1]: 500 µg/mL (≈ 1120 µM); MIC (Pseudomonas aeruginosa [21]): > 128 µg/mL
CCOC(=O)CCN1CCN(c2c(F)cc3c(=O)c(C(=O)O)cn(C4CC4)c3c2OC)CC1C (centres undefined) | 128 (≈ 269 µM) |  | > 128 | > 128 | > 128 | > 128 | > 128 | > 128 | > 128 | > 128 | > 128 | > 128 | 128 (≈ 269 µM) | > 128 | > 128 | > 128 | 128 (≈ 269 µM) | > 128 | > 128 | > 128 | MIC (Pseudomonas aeruginosa [21]): > 128 µg/mL
COc1c(N2CCNC(C)C2)c(F)cc2c(=O)c(C(=O)O)cn(C3CC3)c12 (centres undefined) [GATIFLOXACIN] | 0.125 (≈ 0.333 µM) | 0.125 (≈ 0.333 µM) | 0.06 (≈ 0.16 µM) | 0.25 (≈ 0.666 µM) | 0.25 (≈ 0.666 µM) | 8 (≈ 21.3 µM) | 4 (≈ 10.7 µM) | 0.25 (≈ 0.666 µM) | 2 (≈ 5.33 µM) | 4 (≈ 10.7 µM) | 4 (≈ 10.7 µM) | 2 (≈ 5.33 µM) | 2 (≈ 5.33 µM) | 4 (≈ 10.7 µM) | 4 (≈ 10.7 µM) | 0.125 (≈ 0.333 µM) | 1 (≈ 2.66 µM) | 8 (≈ 21.3 µM) | 4 (≈ 10.7 µM) | 2 (≈ 5.33 µM) | MIC (Pseudomonas aeruginosa [21]): 1 µg/mL (≈ 2.66 µM)
C[C@H]1COc2c(N3CCN(C)CC3)c(F)cc3c(=O)c(C(=O)O)cn1c23.C[C@H]1COc2c(N3CCN(C)CC3)c(F)cc3c(=O)c(C(=O)O)cn1c23.O [LEVOFLOXACIN] | 0.25 | 0.06 | 0.25 | 0.5 | 0.06 | 2 |  |  | 4 | 8 | 8 | 8 | 2 | 8 | 4 | 16 |  | 16 | 8 | 8 | 
